# Measurements as given in ChEMBL document CHEMBL4706717, “Covalent Occlusion of the RORγt Ligand Binding Pocket Allows Unambiguous Targeting of an Allosteric Site” (ACS Med Chem Lett, 2021).
# The source made the active and inactive calls. The rule behind the calls is not given here.
# Assays:
# [1] = molecular target: T1, Peroxisome proliferator-activated receptor gamma (Homo sapiens) (UniProt P37231); assay: Binding affinity to PPARgamma (unknown origin)
# T1 sequence (whole entry): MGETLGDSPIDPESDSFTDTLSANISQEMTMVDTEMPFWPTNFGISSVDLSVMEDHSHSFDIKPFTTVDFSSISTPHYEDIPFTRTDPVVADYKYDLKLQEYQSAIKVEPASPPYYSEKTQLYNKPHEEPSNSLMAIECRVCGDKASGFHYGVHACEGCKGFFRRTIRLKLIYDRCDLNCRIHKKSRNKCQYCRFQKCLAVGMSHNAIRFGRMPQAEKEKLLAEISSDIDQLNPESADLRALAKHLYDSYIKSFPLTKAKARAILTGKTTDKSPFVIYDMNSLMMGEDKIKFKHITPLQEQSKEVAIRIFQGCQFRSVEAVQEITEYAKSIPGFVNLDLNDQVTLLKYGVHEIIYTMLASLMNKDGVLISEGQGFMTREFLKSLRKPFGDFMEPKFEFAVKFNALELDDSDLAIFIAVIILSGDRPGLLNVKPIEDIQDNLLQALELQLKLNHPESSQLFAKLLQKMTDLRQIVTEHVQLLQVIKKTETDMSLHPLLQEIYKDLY
# [2] = molecular target: T2, Nuclear receptor ROR-gamma (Homo sapiens) (UniProt P51449); settings: filed as inverse agonist, dose 10.0 µM
# T2 sequence (whole entry): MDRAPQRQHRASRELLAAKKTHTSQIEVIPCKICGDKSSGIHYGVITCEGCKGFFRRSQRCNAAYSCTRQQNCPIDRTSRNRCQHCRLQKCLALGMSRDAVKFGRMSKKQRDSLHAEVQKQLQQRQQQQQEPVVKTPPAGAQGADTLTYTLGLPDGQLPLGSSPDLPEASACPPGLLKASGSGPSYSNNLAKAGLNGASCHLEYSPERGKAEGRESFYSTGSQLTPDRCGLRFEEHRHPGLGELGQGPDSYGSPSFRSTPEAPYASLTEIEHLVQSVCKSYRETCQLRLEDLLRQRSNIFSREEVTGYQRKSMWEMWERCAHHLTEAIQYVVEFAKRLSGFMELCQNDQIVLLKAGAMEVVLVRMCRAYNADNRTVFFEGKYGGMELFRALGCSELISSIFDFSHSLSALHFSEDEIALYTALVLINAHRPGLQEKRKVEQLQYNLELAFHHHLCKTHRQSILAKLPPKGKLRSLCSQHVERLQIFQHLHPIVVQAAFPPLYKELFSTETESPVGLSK
# [3] = molecular target: T3, Nuclear receptor ROR-gamma (Homo sapiens, UniProt P51449); assay: Orthosteric inverse agonist activity at recombinant human N-terminal His6-tagged RORgammat ligand binding domain (265 to 518 residues) expressed in Escherichia coli BL21 (DE3) assessed as reduction in coactivator, N-terminal biotinylated SRC-1 box2 peptide recruitment incubated for 60 mins by TR-FRET assay
# T3 sequence (P51449 whole entry): T2 sequence (whole entry)
# [4] = species on record: Homo sapiens; assay: Binding affinity to recombinant human N-terminal His6-tagged RORgammat ligand binding domain (265 to 507 residues) Cys320Ala mutant expressed in Escherichia coli BL21 (DE3) incubated for overnight by Q-TOF-MS analysis
# Procedure, shortened: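 Ligation of His6-RORγt LBD (residues 265-507, used for mutagenesis work) at 20 μM with 5-10 eq probe in 50 mM TRIS (pH 5.3-5.8), 50 mM NaCl, 5 mM CHAPS, 0.1% BSA, continuous mixing overnight at 4°C or RT; LC-MS Q-TOF, deconvoluted spectra; percent ligation from ratio of mass peaks.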
# [5] = molecular target: T2, Nuclear receptor ROR-gamma (Homo sapiens); assay: (§1) Orthosteric agonist activity at 2-chloro-5-nitro-N-(2-(trifluoromethyl)phenyl)benzamide-ligated recombinant human N-terminal His6-tagged RORgammat ligand binding domain (265 to 518 residues) expressed in Escherichia coli BL21 (DE3) assessed as increase in coactivator, N-terminal biotinylated SRC-1 box2 peptide recruitment in presence of 2-chloro-5-nitro-N-(2-(trifluoromethyl)phenyl)benzamide incubated for 60 mins by TR-FRET assay
# Procedure, shortened: (§2)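 Dose response: probe and His6-RORγt LBD (265-518, 20 μM) co-titrated (1.4x series, top 10 eq, 200 μM) in pH 5.8 TRIS/NaCl/CHAPS/BSA buffer overnight (4°C or RT per compound). Then 100 nM LBD, 100 nM biotin-SRC-1 box2, Tb anti-His, d2-streptavidin in HEPES pH 7.5, 150 mM NaCl, 5 mM DTT, 0.1% BSA, 0.1 mM CHAPS, 1% DMSO; top probe 1 μM; 60 min RT; 665/620 nm ratio; four-parameter fit; triplicate, ≥2 experiments.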
# [6] = molecular target: T2, Nuclear receptor ROR-gamma (Homo sapiens); assay: as §1, with “GW9662-ligated” for “2-chloro-5-nitro-N-(2-(trifluoromethyl)phenyl)benzamide-ligated”, “GW9662” for “2-chloro-5-nitro-N-(2-(trifluoromethyl)phenyl)benzamide”; procedure, shortened: as §2
# [7] = molecular target: T2, Nuclear receptor ROR-gamma (Homo sapiens); assay: Orthosteric agonist activity at 2-chloro-5-nitro-N-o-tolylbenzamide-ligated recombinant human N-terminal His6-tagged RORgammat ligand binding domain (265 to 518 residues) expressed in Escherichia coli BL21 (DE3) assessed as increase in coactivator, N-terminal biotinylated SRC-1 box2 peptide recruitment in presence of 2-chloro-5-nitro-N-o-tolylbenzamide incubated for 60 mins by TR-FRET assay; procedure, shortened: as §2
# [8] = molecular target: T2, Nuclear receptor ROR-gamma (Homo sapiens); assay: Orthosteric agonist activity at 2-chloro-N-(2,6-dimethylphenyl)-5-nitrobenzamide-ligated recombinant human N-terminal His6-tagged RORgammat ligand binding domain (265 to 518 residues) expressed in Escherichia coli BL21 (DE3) assessed as increase in coactivator, N-terminal biotinylated SRC-1 box2 peptide recruitment in presence of 2-chloro-N-(2,6-dimethylphenyl)-5-nitrobenzamide incubated for 60 mins by TR-FRET assay; procedure, shortened: as §2
# [9] = molecular target: T2, Nuclear receptor ROR-gamma (Homo sapiens); settings: filed as inverse agonist, dose 10.0 µM; remark: listed apart in the source
Structure (SMILES),Activity [1],further results
O=C(NCc1ccccc1)c1cc([N+](=O)[O-])ccc1Cl,Active,
C[C@H]1O[C@@H](O[C@H]2[C@@H](O)C[C@H](O[C@H]3[C@@H](O)C[C@H](O[C@H]4CC[C@@]5(C)[C@H](CC[C@@H]6[C@@H]5C[C@@H](O)[C@]5(C)[C@@H](C7=CC(=O)OC7)CC[C@]65O)C4)O[C@@H]3C)O[C@@H]2C)C[C@H](O)[C@@H]1O,,ΔTm [2]: -0.2 °C
O=C(c1cc([N+](=O)[O-])ccc1Cl)n1cccc1,inactive,
O=C(Nc1ccccc1)c1cc([N+](=O)[O-])ccc1Cl,,IC50 [3]: 86 nM; Activity [4]: inactive
CC(C)CCC[C@@H](C)[C@H]1CC[C@H]2[C@@H]3CC=C4C[C@@H](O)CC[C@]4(C)[C@H]3CC[C@]12C,,Activity [5]: inactive; Activity [6]: inactive; Activity [7]: inactive; Activity [8]: inactive
COc1ccc(NC(=O)c2cc([N+](=O)[O-])ccc2Cl)cc1,Active,
O=C(O)c1ccc(NCc2c(-c3c(Cl)cccc3C(F)(F)F)noc2-c2cc[nH]c2)cc1,,ΔTm [9]: 2.1 °C
O=C(Nc1ccsc1)c1cc([N+](=O)[O-])ccc1Cl,Active,IC50 [3]: 122 nM
CC(C)NC(=O)c1cc([N+](=O)[O-])ccc1Cl,Active,
Cc1ccccc1NC(=O)c1cc([N+](=O)[O-])ccc1Cl,Active,IC50 [3]: 77 nM

# Continued, in another order:
Activity [1],Structure (SMILES),further results
inactive,O=C(Nc1ccccc1)c1cc(Cl)ccc1[N+](=O)[O-],
Active,C=CCNC(=O)c1cc([N+](=O)[O-])ccc1Cl,
Active,Cc1cccc(NC(=O)c2cc([N+](=O)[O-])ccc2Cl)c1,
Active,O=C(Nc1ccc([N+](=O)[O-])cc1)c1cc([N+](=O)[O-])ccc1Cl,
Active,Cc1ccc(NC(=O)c2cc([N+](=O)[O-])ccc2Cl)cc1,
Active,O=C(NC1CCCCC1)c1cc([N+](=O)[O-])ccc1Cl,
